Values after ≈ are worked out from the molar mass of the structure shown.
Experiments:
Staphylococcus aureus [1] = experiment: Antibacterial activity against Staphylococcus aureus UC76; format: functional
Summary of the method: (§1)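 Minimum inhibitory concentration measured by standard microtitration, run as part of a panel of 11 bacterial organisms.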

DNA gyrase = DNA gyrase (Escherichia coli, UniProt P0AES4+P0AES6); experiment: 50% inhibitory concentration against DNA-gyrase; format: protein-complex assay
Escherichia coli [2] = experiment: Antibacterial activity against Escherichia coli H560; format: functional; summary of the method: as §1
Escherichia coli [3] = experiment: Median protective dose against Escherichia coli, determined in acute, lethal systemic infection in female charles river CD-1 mice (po); format: functional; design: PD50: unit not given here; details: for ED50: Escherichia coli, po, read-out: PD50
Summary of the method: (§2)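 Female Charles River CD-1 mice (18-22 g) were challenged intraperitoneally with about 100 median lethal doses in 0.5 mL 5% hog gastric mucin. Single compound doses in a twofold rising series were given in 0.5 mL at the time of challenge: sc as aqueous solution, po by gavage in 5% gum acacia. Groups of eight mice were used per dose. PD50 was estimated from survival percentages by log probit.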

Enterobacter cloacae = experiment: Antibacterial activity against Enterobacter cloacae MA2646; format: functional
Escherichia coli [4] = experiment: Median protective dose against Escherichia coli, determined in acute, lethal systemic infection in female charles river CD-1 mice (sc); format: functional; details: read-out: PD50; summary of the method: as §2
Klebsiella pneumoniae = experiment: Antibacterial activity against Klebsiella pneumoniae MGH-2; format: functional; summary of the method: as §1
Pseudomonas aeruginosa = experiment: Antibacterial activity against Pseudomonas aeruginosa UI-18; format: functional; summary of the method: as §1
Providencia rettgeri = experiment: Antibacterial activity against Providencia rettgeri M1771; format: functional; summary of the method: as §1
Staphylococcus aureus [5] = experiment: Antibacterial activity against Staphylococcus aureus H-228; format: functional; summary of the method: as §1
Escherichia coli [6] = experiment: Antibacterial activity against Escherichia coli Vogel; format: functional; summary of the method: as §1
Streptococcus pneumoniae = experiment: Antibacterial activity against Streptococcus pneumoniae SV-1; format: functional; summary of the method: as §1
Streptococcus pyogenes = experiment: Antibacterial activity against Streptococcus pyogenes C203; format: functional; summary of the method: as §1
Enterococcus faecalis = experiment: Antibacterial activity against Streptococcus faecalis MGH-2; format: functional; summary of the method: as §1

SMILES	MIC (Staphylococcus aureus [1]) [µg/mL]	IC50 (DNA gyrase) [µM]	MIC (Escherichia coli [2]) [µg/mL]	ED50 (Escherichia coli [3]) [mg/kg]	MIC (Enterobacter cloacae) [µg/mL]	ED50 (Escherichia coli [4]) [mg/kg]	MIC (Klebsiella pneumoniae) [µg/mL]	MIC (Pseudomonas aeruginosa) [µg/mL]	MIC (Providencia rettgeri) [µg/mL]	MIC (Staphylococcus aureus [5]) [µg/mL]	MIC (Escherichia coli [6]) [µg/mL]	MIC (Streptococcus pneumoniae) [µg/mL]	MIC (Streptococcus pyogenes) [µg/mL]	MIC (Enterococcus faecalis) [µg/mL]	PD50 (Escherichia coli [3])
CNCC1CCN(c2c(F)c(N)c3c(=O)c(C(=O)O)cn(C4CC4)c3c2F)C1 (stereo unspecified)	0.006 (≈ 0.0153 µM)	7.65	0.003 (≈ 0.00765 µM)	7.5	0.05 (≈ 0.127 µM)	0.8	0.05 (≈ 0.127 µM)	0.4 (≈ 1.02 µM)	0.2 (≈ 0.51 µM)	0.013 (≈ 0.0331 µM)	0.025 (≈ 0.0637 µM)	0.003 (≈ 0.00765 µM)	0.003 (≈ 0.00765 µM)	0.025 (≈ 0.0637 µM)	
Nc1c(F)c(N2CCNCC2)c(F)c2c1c(=O)c(C(=O)O)cn2C1CC1	0.013 (≈ 0.0357 µM)	7.68	0.003 (≈ 0.00823 µM)	0.8	0.013 (≈ 0.0357 µM)	0.2	0.025 (≈ 0.0686 µM)	0.025 (≈ 0.0686 µM)	0.05 (≈ 0.137 µM)	0.05 (≈ 0.137 µM)	0.013 (≈ 0.0357 µM)	0.05 (≈ 0.137 µM)	0.2 (≈ 0.549 µM)	0.05 (≈ 0.137 µM)	
O=C(O)c1cn(C2CC2)c2c(F)c(N3CCNCC3)c(F)cc2c1=O	0.1 (≈ 0.286 µM)	8.02	0.025 (≈ 0.0716 µM)		0.05 (≈ 0.143 µM)	0.3	0.05 (≈ 0.143 µM)	0.2 (≈ 0.573 µM)	0.1 (≈ 0.286 µM)	0.4 (≈ 1.15 µM)	0.1 (≈ 0.286 µM)	0.8 (≈ 2.29 µM)	0.8 (≈ 2.29 µM)	0.4 (≈ 1.15 µM)	0.45
CC1COc2c(N3CCN(C)CC3)c(F)cc3c(=O)c(C(=O)O)cn1c23 (stereo unspecified) [OFLOXACIN]	0.1 (≈ 0.277 µM)		0.1 (≈ 0.277 µM)	2	0.1 (≈ 0.277 µM)	0.8	0.1 (≈ 0.277 µM)	0.4 (≈ 1.11 µM)	0.1 (≈ 0.277 µM)	0.4 (≈ 1.11 µM)	0.1 (≈ 0.277 µM)	0.8 (≈ 2.21 µM)	0.8 (≈ 2.21 µM)	0.8 (≈ 2.21 µM)	
Nc1c(F)c(N2CCC(N)C2)c(F)c2c1c(=O)c(C(=O)O)cn2C1CC1 (stereo unspecified)	0.006 (≈ 0.0165 µM)	7.14	0.003 (≈ 0.00823 µM)	1.6	0.006 (≈ 0.0165 µM)	0.4	0.006 (≈ 0.0165 µM)	0.05 (≈ 0.137 µM)	0.025 (≈ 0.0686 µM)	0.013 (≈ 0.0357 µM)	0.006 (≈ 0.0165 µM)	0.006 (≈ 0.0165 µM)	0.025 (≈ 0.0686 µM)	0.025 (≈ 0.0686 µM)	
CCNCC1CCN(c2c(F)c(N)c3c(=O)c(C(=O)O)cn(C4CC4)c3c2F)C1 (stereo unspecified)	0.003 (≈ 0.00738 µM)	6.64	0.013 (≈ 0.032 µM)		0.05 (≈ 0.123 µM)	2.4	0.05 (≈ 0.123 µM)	0.4 (≈ 0.984 µM)	0.05 (≈ 0.123 µM)	0.013 (≈ 0.032 µM)	0.05 (≈ 0.123 µM)	0.003 (≈ 0.00738 µM)	0.013 (≈ 0.032 µM)	0.025 (≈ 0.0615 µM)	16
CCNCC1CCN(c2c(F)cc3c(=O)c(C(=O)O)cn(C4CC4)c3c2F)C1 (stereo unspecified) [PD-117558]	0.006 (≈ 0.0153 µM)	3.58	0.025 (≈ 0.0639 µM)	4.2	0.2 (≈ 0.511 µM)	1	0.1 (≈ 0.255 µM)	0.4 (≈ 1.02 µM)	0.2 (≈ 0.511 µM)	0.05 (≈ 0.128 µM)	0.05 (≈ 0.128 µM)	0.025 (≈ 0.0639 µM)	0.025 (≈ 0.0639 µM)	0.025 (≈ 0.0639 µM)	
NCC1CCN(c2c(F)c(N)c3c(=O)c(C(=O)O)cn(C4CC4)c3c2F)C1 (stereo unspecified)	0.003 (≈ 0.00793 µM)	7.66	0.003 (≈ 0.00793 µM)	12	0.025 (≈ 0.0661 µM)	0.8	0.025 (≈ 0.0661 µM)	0.1 (≈ 0.264 µM)	0.05 (≈ 0.132 µM)	0.006 (≈ 0.0159 µM)	0.013 (≈ 0.0344 µM)	0.003 (≈ 0.00793 µM)	0.003 (≈ 0.00793 µM)	0.013 (≈ 0.0344 µM)	

Reference: ChEMBL document CHEMBL1124255, “7-substituted 5-amino-1-cyclopropyl-6,8-difluoro-1,4-dihydro-4-oxo-3- quinolinecarboxylic acids: synthesis and biological activity of a new class of quinolone antibacterials” (J Med Chem, 1988)
